# Measured values: the RNAGym collection of RNA variant scans (doi:10.1038/nmeth.2970)
# B1: NELF-E aptamer (parent)
# chain: CCCAACGACUGCCGAGCGAGAUUACGCUUGAGCGCCCCACUGAGGAUGCCCACGGGCGAUUGGGGCACGG
# Variants of: B1
# Experiment: HiTS-RAP
# Conditions: with NELF-E (Drosophila)
# Outline: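 Kd came from weighted Hill fits to the first binding curve, with intensities normalised to sequencing intensity and averaged per sequence, keeping only fits whose variance was below 1,000,000. That curve was imaged on an Illumina GAIIx flowcell, where sequenced aptamer DNA templates with a T7 promoter and ter site had been transcribed in situ by T7 RNA polymerase and halted by GST-Tus (30 minutes, 37°C). Before each image, clusters equilibrated for 30 minutes at room temperature with NELF-E-mOrange at 0.064 to 1000 nM in HEPES binding buffer.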
row,Variant,Kd [nM]
1,CCCAACGGCUGCCGAACGAGAUUACGCUUGAGCGCCCCACUGAGGAUGCCCACGGGCGAUUGGGGCACGG [A8G G16A],5.75
2,CCCAGCGACUGCCGAGCGAGAUUACGCUUGAGCGCCCCACUGAGAAUGCCCACGGGCGAUUGGGGCACGG [A5G G45A],21.9
3,CCCAACGACUGCCGAUCGAGAUUACGCUUGAGCGCCCCACCGAGGAUGCCCACGGGCGAUUGGGGCACGG [G16U U41C],76.2
4,CCCAACGACUGCCAAGCGAGAUUACGCUUGAGCGCCCCACUGAGGAUGCCCACGGGCGAUAGGGGCACGG [G14A U61A],30.3
5,CCCAACGACUGCCGAGCGAGAUUACGCUUGAGCGCCCCACUGAGGAUGCCCUCGGACGAUUGGGGCACGG [A52U G56A],99
6,CCCAGCGACUGCCGAGCGAGAUUACGCUUGAGCGCCCCACCGAGGAUGCCCACGGGCGAUUGGGGCACGG [A5G U41C],84.9
7,CCCAACGACUGCCGGGCGAGAUGACGCUUGAGCGCCCCACUGAGGAUGCCCACGGGCGAUUGGGGCACGG [A15G U23G],5.24
8,CCCAAGGACUGCCGUGCGAGAUUACGCUUGAGCGCCCCACUGAGGAUGCCCACGGGCGAUUGGGGCACGG [C6G A15U],6.24
9,CCCAAGGACUGCCGGGCGAGAUUACGCUUGAGCGCCCCACUGAGGAUGCCCACGGGCGAUUGGGGCACGG [C6G A15G],5.46
10,CCCAACGACUGCGGAGCGAGAUUACGCUUGAGCGCCCCACUGAGGAUGCCCACGGGCGAUUAGGGCACGG [C13G G62A],32.4
11,CCCAACGGCUGCCGAGCGAGAUUACGCUUGAGCGCCCCACUGAGGAUGCCCACGGGCUAUUGGGGCACGG [A8G G58U],20.1
12,CCCCACGACUGCCGAGCGAGAUUGCGCUUGAGCGCCCCACUGAGGAUGCCCACGGGCGAUUGGGGCACGG [A4C A24G],7.08
13,CCCAACGAGUGCCGAGCGAGAUUACGCUUGAGCGCCCCACUGAGGAUGCGCACGGGCGAUUGGGGCACGG [C9G C50G],7.4
14,CCCUACGACUGCCGAGGGAGAUUACGCUUGAGCGCCCCACUGAGGAUGCCCACGGGCGAUUGGGGCACGG [A4U C17G],5.58
15,CCCAACGACUGCCGAUCGAGAUUACGCUUGAGCGCCCCACUGAGGAUGCCCACAGGCGAUUGGGGCACGG [G16U G54A],16.2
16,CCCACGGACUGCCGAGCGAGAUUACGCUUGAGCGCCCCACUGAGGAUGCCCACGGGCGAUUGGGGCACGG [A5C C6G],5.97
17,CCCAACGACUGCCGUGGGAGAUUACGCUUGAGCGCCCCACUGAGGAUGCCCACGGGCGAUUGGGGCACGG [A15U C17G],7.12
18,CCCAACGACUGCCGAGCGAGAGUACGCUUGAGCGCCCCACUGAGGAUGCCCACGGGCGAUUGGGGCGCGG [U22G A67G],5.48
19,CCCAACGACGCCCGAGCGAGAUUACGCUUGAGCGCCCCACUGAGGAUGCCCACGGGCGAUUGGGGCACGG [U10G G11C],5.59

row,Variant,Kd [nM]
1,CCCAAGGACUGCCGAGCGAGAGUACGCUUGAGCGCCCCACUGAGGAUGCCCACGGGCGAUUGGGGCACGG [C6G U22G],5.09
2,CCCAACGACUGCCAAGCGAGAUUACGCUUGAGCGCCCCACGGAGGAUGCCCACGGGCGAUUGGGGCACGG [G14A U41G],5.69
3,CCCAACGACUGCGGAGCGAGAUUACGCUUGAGCGCCCCACUGAGGAUGCUCACGGGCGAUUGGGGCACGG [C13G C50U],14.7
4,CCCAACGACUGCCGAGCGAGAUGACGCUUGAGCGCCCCACUGAGGAUGCCCACGGGCGAUUAGGGCACGG [U23G G62A],15.5
5,CCCAACGACUGCCGAGCGGGAUUACGCUUGAGCGCCCCACUGAGGAGGCCCACGGGCGAUUGGGGCACGG [A19G U47G],7.16
6,CCCAACGACUGCCGAGGGAAAUUACGCUUGAGCGCCCCACUGAGGAUGCCCACGGGCGAUUGGGGCACGG [C17G G20A],5.92
7,CCCAACGACUGCCGAGGGAUAUUACGCUUGAGCGCCCCACUGAGGAUGCCCACGGGCGAUUGGGGCACGG [C17G G20U],6.58
8,CCCAACGACUGCCGAGCGGGACUACGCUUGAGCGCCCCACUGAGGAUGCCCACGGGCGAUUGGGGCACGG [A19G U22C],4.25
9,CCCAACGAGUGCCGAGCGAGAUUACGCUUGAGCGCCCCACUGAGGAUGCCCACGGGCGGUUGGGGCACGG [C9G A59G],64.3
10,CCCAACGACUGCCAAGCGAGAUUACGCUUGAGCGCCCCACUGAGGAUGCCCACGGGCGAUUGGGGCUCGG [G14A A67U],6.56
11,CCCAACGGCUGCCGAGCGAGAUUACGCUUGAGCGCCCCACUGAGGAUGCCCACGGGCGAUUGGGGCACGG [A8G],5.44
12,CCCAACGACUGCCGAGCGAGAUUACGCUUGAGCUCCCCACUGAGGAUGCCCACGGGCGAUUGGGGCACGG [G34U],5.56
13,CCCAACGACUGCCGAGCGAGAUUACGCUUGAGCGCCCCUCUGAGGAUGCCCACGGGCGAUUGGGGUACGG [A39U C66U],21.2
14,CCCAACGACCGCCGAGCGAGAUUACGCUUGAGCGCCCCACUGAGGAUGCCCACGGGCGAUAGGGGCACGG [U10C U61A],33.1
15,CCCAACGACUGCCGAGCGGGAUUACGCUUGAGCGUCCCACUGAGGAUGCCCACGGGCGAUUGGGGCACGG [A19G C35U],7.42
16,CCCAGCGACUGCCGAGGGAGAUUACGCUUGAGCGCCCCACUGAGGAUGCCCACGGGCGAUUGGGGCACGG [A5G C17G],5.22
17,CCCAAGGAUUGCCGAGCGAGAUUACGCUUGAGCGCCCCACUGAGGAUGCCCACGGGCGAUUGGGGCACGG [C6G C9U],5.58
18,CCCAACGACUGGCGAGCGAGAUUACGCUUGAGCGCCCCAUUGAGGAUGCCCACGGGCGAUUGGGGCACGG [C12G C40U],126
19,CCCAACGACUGCCUAACGAGAUUACGCUUGAGCGCCCCACUGAGGAUGCCCACGGGCGAUUGGGGCACGG [G14U G16A],6.74
